# Experimental data published in ChEMBL document CHEMBL3352181, “Novel phenyl and pyridyl substituted derivatives of isoindolines: Synthesis, antitumor activity and DNA binding features” (Eur J Med Chem, 2014).
# Calls of active or inactive are those of the source. The calls are words filed in the database; no cut-off is given here.
# Legend:
# MCF7 = assay: Antiproliferative activity against human MCF7 cells assessed as inhibition of cell proliferation after 72 hrs by MTT assay; type: functional, cell-based
# How it was run: (§1)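 Cells grown as monolayers in DMEM with 10% FBS, 2 mM L-glutamine, penicillin/streptomycin, 37 °C, 5% CO2. Seeded at 5000/well on day 0. Compounds added after 24 h as five serial dilutions (0,01 to 100 µM), DMSO ≤0.1%, then 72 h. MTT read-out converted to percentage growth. IC50 by linear regression; quadruplicates in three experiments.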
# [1] = (§2) Antiproliferative activity against human SW620 cells assessed as inhibition of cell proliferation after 72 hrs by MTT assay; type: functional, cell-based, SW-620; how it was run: as §1
# SW-620 = assay: as §2; type: functional, cell-based; how it was run: as §1
# HepG2 = assay: Antiproliferative activity against human HepG2 cells assessed as inhibition of cell proliferation after 72 hrs by MTT assay; type: functional, cell-based; details: for IC50: HepG2, 72 h; how it was run: as §1
# BJ = assay: Antiproliferative activity against human BJ cells assessed as inhibition of cell proliferation after 72 hrs by MTT assay; type: cell-based; details: for inhibition (INH): human; how it was run: as §1
# HeLa = assay: Antiproliferative activity against human HeLa cells assessed as inhibition of cell proliferation after 72 hrs by MTT assay; type: functional, cell-based; how it was run: as §1
# Calf thymus DNA [2] = assay: Binding affinity to calf thymus DNA assessed as change in melting temperature at drug/ base pair ratio of 0.5 by spectrophotometry; type: nucleic-acid assay; details: Bos taurus
# How it was run: (§3)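 CT-DNA absorbance followed at 260 nm from 20 to 100 °C, rising 1 °C per min, in BPE buffer, with or without compound at drug/base-pair ratio 0.25 or 0.5. Tm taken as midpoint of the hyperchromic transition from first-derivative plots. ΔTm is Tm with compound minus Tm of DNA alone.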
# [3] = target: T1, DNA topoisomerase 1 (Homo sapiens) (UniProt P11387); assay: Inhibition of human topoisomerase 1 assessed as topoisomerase poison activity by measuring generation of open circular DNA using supercoiled pUC19 DNA at 5 to 50 uM by agarose gel electrophoresis
# T1 sequence (whole entry): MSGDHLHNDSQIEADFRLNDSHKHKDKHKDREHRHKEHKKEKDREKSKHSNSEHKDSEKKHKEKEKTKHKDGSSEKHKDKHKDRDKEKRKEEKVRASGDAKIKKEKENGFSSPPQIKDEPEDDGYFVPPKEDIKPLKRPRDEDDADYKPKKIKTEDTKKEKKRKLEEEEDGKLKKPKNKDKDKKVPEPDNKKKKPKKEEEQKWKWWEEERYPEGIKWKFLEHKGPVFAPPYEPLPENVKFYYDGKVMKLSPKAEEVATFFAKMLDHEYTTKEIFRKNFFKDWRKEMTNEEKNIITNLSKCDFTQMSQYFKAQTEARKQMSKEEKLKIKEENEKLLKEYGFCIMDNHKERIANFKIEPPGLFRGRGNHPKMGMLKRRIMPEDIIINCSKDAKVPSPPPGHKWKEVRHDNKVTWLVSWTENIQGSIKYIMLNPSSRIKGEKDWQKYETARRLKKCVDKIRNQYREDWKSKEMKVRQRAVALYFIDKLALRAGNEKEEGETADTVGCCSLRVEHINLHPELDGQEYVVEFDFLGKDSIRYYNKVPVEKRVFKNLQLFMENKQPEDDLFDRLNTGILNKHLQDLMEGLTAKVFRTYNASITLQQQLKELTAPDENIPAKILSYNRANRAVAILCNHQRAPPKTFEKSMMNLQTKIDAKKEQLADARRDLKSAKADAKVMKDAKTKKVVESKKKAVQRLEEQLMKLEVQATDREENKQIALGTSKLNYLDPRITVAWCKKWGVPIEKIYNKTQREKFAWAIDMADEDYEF
# How it was run: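 Supercoiled pUC19 plasmid was incubated with human topoisomerase I and graded compound concentrations. Reactions were stopped with SDS and proteinase K. DNA forms were resolved on 1% agarose in TBE (2 h, 120 V), post-stained with ethidium bromide and photographed under UV. Poisoning was read as appearance of nicked DNA, with camptothecin as the positive control.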
# Nucleic Acid = assay: Induction of DNA intercalation in supercoiled pUC19 DNA in presence of human topoisomerase 1 assessed as effect on topoisomerase 1-mediated DNA relaxation at 5 to 50 uM by agarose gel electrophoresis; type: nucleic-acid assay; details: Escherichia coli
# How it was run: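 Supercoiled pUC19 incubated with human topoisomerase I and graded compound concentrations. Stopped with SDS/proteinase K. DNA forms resolved on 1% agarose in TBE, 2 h at 120 V, stained post-run with ethidium bromide and viewed under UV. Camptothecin was the topo I poison control.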
# Calf thymus DNA [4] = assay: Binding affinity to calf thymus DNA at 50 uM circular dichroism spectroscopy; type: nucleic-acid assay; details: Bos taurus
# How it was run: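 CD spectra recorded from 480 to 230 nm, 10 mm path, 20 °C, in BPE buffer. CT-DNA (50 µM) incubated with compound rising from 1 to 60 µM or to 80 µM. Compound without DNA served as the control for intrinsic CD.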
# Calf thymus DNA [5] = assay: Binding affinity to calf thymus DNA assessed as change in melting temperature at drug/ base pair ratio of 0.25 by spectrophotometry; type: nucleic-acid assay; details: Bos taurus; how it was run: as §3
Structure (SMILES),inhibition (MCF7),"IC50 (MCF7; Homo sapiens, MCF7, 72 h) [µM]","IC50 ([1]; Homo sapiens, SW-620, 72 h) [µM]",inhibition (SW-620),inhibition (HepG2),IC50 (HepG2) [µM],"IC50 (BJ; Homo sapiens, BJ, 72 h) [µM]","inhibition (INH) (BJ; bj, 72 h)",inhibition (HeLa),"IC50 (HeLa; Homo sapiens, HeLa, 72 h) [µM]",ΔTm (Calf thymus DNA [2]) [°C],inhibition [3],Activity (Nucleic Acid),Activity (Calf thymus DNA [4]),ΔTm (Calf thymus DNA [5]) [°C],IC50 (MCF7; mcf7) [µM],IC50 ([1]; sw-620) [µM],IC50 (BJ; bj) [µM],IC50 (HeLa; hela) [µM]
N#Cc1ccc(/N=C2\c3ccccc3CN2c2ccc(C#N)nc2)cn1,Dose-dependent effect,40.5,83.8,Dose-dependent effect,Dose-dependent effect,5.51,9,Dose-dependent effect,Dose-dependent effect,4.46,–,–,–,–,–,–,–,–,–
CC(=O)Nc1ccc(/N=C2\c3ccccc3CN2c2ccc(NC(C)=O)cc2)cc1,Dose-dependent effect,38.2,> 100,Dose-dependent effect,Dose-dependent effect,71,92.4,Dose-dependent effect,Dose-dependent effect,> 100,–,–,–,–,–,–,–,–,–
CC(=O)Nc1ccc(/N=C2\c3ccccc3CN2c2ccc(NC(C)=O)nc2)cn1,Dose-dependent effect,16,> 100,Dose-dependent effect,Dose-dependent effect,30.4,> 100,Dose-dependent effect,Dose-dependent effect,> 100,0,inactive,inactive,–,–,–,–,–,–
CN(C)c1ccc(/N=C2\c3ccccc3CN2c2ccc(N(C)C)cc2)cc1,Dose-dependent effect,8.99,> 100,Dose-dependent effect,Dose-dependent effect,82.3,> 100,Dose-dependent effect,Dose-dependent effect,92.5,–,–,–,–,–,–,–,–,–
CC(C)NC(=N)c1ccc(/N=C2\c3ccccc3CN2c2ccc(C(=N)NC(C)C)cn2)nc1.Cl,Dose-dependent effect,> 100,> 100,Dose-dependent effect,Dose-dependent effect,> 100,> 100,Dose-dependent effect,Dose-dependent effect,> 100,4.4,inactive,–,inactive,–,–,–,–,–
Nc1ccc(/N=C2\c3ccccc3CN2c2ccc(N)nc2)cn1,Dose-dependent effect,80.7,> 100,Dose-dependent effect,Dose-dependent effect,88.9,> 100,Dose-dependent effect,Dose-dependent effect,> 100,–,–,–,–,–,–,–,–,–
Cl.N=C(N)c1ccc(N2Cc3ccccc3C2=O)nc1,Dose-dependent effect,35.6,44.8,Dose-dependent effect,Dose-dependent effect,40.6,15.8,Dose-dependent effect,Dose-dependent effect,60,–,–,–,–,–,–,–,–,–
CC(C)NC(=N)c1ccc(N2Cc3ccccc3C2=O)nc1.Cl,Dose-dependent effect,6.43,79.9,Dose-dependent effect,Dose-dependent effect,51.5,18.1,Dose-dependent effect,Dose-dependent effect,> 100,–,–,–,–,–,–,–,–,–
Cl.N=C(N)c1ccc(/N=C2\c3ccccc3CN2c2ccc(C(=N)N)nc2)cn1,Dose-dependent effect,42.1,> 100,Dose-dependent effect,Dose-dependent effect,33.9,> 100,Dose-dependent effect,Dose-dependent effect,68.8,14.6,inactive,Active,Active,8.8,–,–,–,–
Nc1ccc(/N=C2\c3ccccc3CN2c2ccc(N)cc2)cc1 [listing 1 of 2 here],–,–,> 100,–,–,> 100,> 100,Dose-dependent effect,–,> 100,–,–,–,–,–,0.05,–,–,–
Cl.Nc1ccc(/N=C2\c3ccccc3CN2c2ccc(N)cc2)cc1,–,–,–,–,–,–,–,Dose-dependent effect,–,–,–,–,–,–,–,0.73,51.1,80.5,62.4
Nc1ccc(/N=C2\c3ccccc3CN2c2ccc(N)cc2)cc1 [listing 2 of 2 here],Dose-dependent effect,–,–,Dose-dependent effect,Dose-dependent effect,–,–,–,Dose-dependent effect,–,0,inactive,inactive,–,–,–,–,–,–
